Reference: ChEMBL document CHEMBL1141109, “Synthesis of an estrogen receptor beta-selective radioligand: 5-[18F]fluoro-(2R,3S)-2,3-bis(4-hydroxyphenyl)pentanenitrile and comparison of in vivo distribution with 16alpha-[18F]fluoro-17beta-estradiol” (J Med Chem, 2005)

Assays:
[1] = Biodistribution of [18F]-FEDPN in rat spleen after 2 hr when given in tail vein; (n=5); assay type: ADME, organism-based; conditions: in vivo, iv
Outline: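 Immature female Sprague–Dawley rats (<25 days old) anesthetized with isoflurane/O2. Given 20 µCi tracer by tail vein in 150 µL of 20% ethanol/saline. […] Killed at 30 min, 1 h or 2 h. Blood and organs blotted, weighed and gamma-counted against a standard dilution of the injectate. Reported as %ID/g ± SD, n=5.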

[2] = biological target: T1, Estrogen receptor (Mus musculus) (UniProt O08537+P19785); test: Ratio of [18F]FEDPN uptake in uterus of ERbeta KO-mouse and ERalpha KO-mouse (nonestrus) after 1 hr
T1 sequence (O08537 whole entry, looked up): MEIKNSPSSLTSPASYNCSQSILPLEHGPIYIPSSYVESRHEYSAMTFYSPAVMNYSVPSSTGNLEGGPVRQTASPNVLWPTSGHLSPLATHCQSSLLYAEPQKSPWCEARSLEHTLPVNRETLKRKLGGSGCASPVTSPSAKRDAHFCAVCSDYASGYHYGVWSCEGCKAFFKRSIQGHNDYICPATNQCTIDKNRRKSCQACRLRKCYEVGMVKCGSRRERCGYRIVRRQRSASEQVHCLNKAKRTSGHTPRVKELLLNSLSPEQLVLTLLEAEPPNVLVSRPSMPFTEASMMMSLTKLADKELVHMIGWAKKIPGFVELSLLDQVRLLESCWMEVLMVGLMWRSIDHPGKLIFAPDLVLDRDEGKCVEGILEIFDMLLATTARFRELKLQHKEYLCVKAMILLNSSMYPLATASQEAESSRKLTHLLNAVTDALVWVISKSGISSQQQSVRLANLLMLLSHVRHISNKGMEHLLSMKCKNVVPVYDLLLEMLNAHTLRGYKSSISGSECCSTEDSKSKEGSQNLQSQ
T1 sequence (P19785 whole entry, looked up): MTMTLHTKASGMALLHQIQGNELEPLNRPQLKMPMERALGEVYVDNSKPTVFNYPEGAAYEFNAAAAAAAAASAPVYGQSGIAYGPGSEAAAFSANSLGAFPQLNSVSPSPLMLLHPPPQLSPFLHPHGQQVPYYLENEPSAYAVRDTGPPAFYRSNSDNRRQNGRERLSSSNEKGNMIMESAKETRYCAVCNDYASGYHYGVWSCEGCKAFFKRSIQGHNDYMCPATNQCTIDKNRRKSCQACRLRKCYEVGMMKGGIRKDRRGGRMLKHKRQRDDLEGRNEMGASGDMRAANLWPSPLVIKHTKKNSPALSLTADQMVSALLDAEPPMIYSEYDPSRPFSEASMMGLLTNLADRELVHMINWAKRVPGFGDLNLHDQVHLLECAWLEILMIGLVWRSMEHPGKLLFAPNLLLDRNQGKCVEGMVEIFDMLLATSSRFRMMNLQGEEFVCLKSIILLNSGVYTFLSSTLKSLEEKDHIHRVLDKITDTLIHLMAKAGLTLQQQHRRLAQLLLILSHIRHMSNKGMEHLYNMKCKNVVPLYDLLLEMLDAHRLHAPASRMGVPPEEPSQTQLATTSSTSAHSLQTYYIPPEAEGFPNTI

[3] = biological target: T1, Estrogen receptor (Mus musculus); test: Ratio of [18F]FEDPN uptake in ovaries of ERbeta KO-mouse and ERalpha KO-mouse (nonestrus) after 1 hr
[4] = Biodistribution of [18F]FES in beta estrogen receptor knock out mouse uterus after 30 min; (n=3); assay type: ADME, organism-based; conditions: in vivo, 0.5 h
[5] = Biodistribution of [18F]FES in alpha estrogen receptor knock out mouse kidney after 30 min; (n=3); assay type: ADME, organism-based; conditions: in vivo, 0.5 h
Outline: (§1)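 Female αERKO mice were rested 48 h after shipping and fed estrogen-free chow. They were staged by daily vaginal smears and studied in diestrus. Each received 13 µCi [18F]FES in 100 µL 10% ethanol/saline and was sacrificed at 30 min, 1 h or 2 h (n = 3 per time). Tissue uptake is given as %ID/g ± SD.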

[6] = Biodistribution of [18F]FES in alpha estrogen receptor knock out mouse lung after 30 min; (n=3); assay type: ADME, organism-based; conditions: in vivo, 0.5 h; outline: as §1
[7] = Biodistribution of [18F]FES in alpha estrogen receptor knock out mouse heart after 2 h; (n=3); assay type: ADME, organism-based; conditions: in vivo; outline: as §1
[8] = Biodistribution of [18F]FES in beta estrogen receptor knock out mouse bone after 2 h; (n=3); assay type: ADME, organism-based, Bone element; conditions: in vivo
[9] = Biodistribution of [18F]-FES in beta estrogen receptor knock out mouse lung after 2 h; (n=3); assay type: ADME, organism-based; conditions: in vivo
Outline: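 Female βERKO mice in estrus were used because repeated swabbing had induced pseudopregnancy. They were fed estrogen-free chow. Each received 13 µCi [18F]FES in 100 µL 10% ethanol/saline and was sacrificed at 30 min, 1 h or 2 h (n = 3 each). Tissue uptake is given as %ID/g ± SD.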

[10] = Biodistribution of [18F]FES in alpha estrogen receptor knock out mouse uterus after 2 h; (n=3); assay type: ADME, organism-based; conditions: in vivo

Biodistribution [1] | Ratio [2] | Ratio [3] | Biodistribution [4] | Biodistribution [5] | Biodistribution [6] | Biodistribution [7] | Biodistribution [8] | Biodistribution [9] | Biodistribution [10] | SMILES
0.06 %ID/g | 1.46 | 0.79 |  |  |  |  |  |  |  | N#C[C@H](c1ccc(O)cc1)[C@@H](CCF)c1ccc(O)cc1
 |  |  | 8.34 %ID/g | 2.46 %ID/g | 2.19 %ID/g | 0.1 %ID/g | 0.53 %ID/g | 0.54 %ID/g | 0.36 %ID/g | C[C@]12CC[C@@H]3c4ccc(O)cc4CC[C@H]3[C@@H]1C[C@@H](F)[C@@H]2O [FLUOROESTRADIOL]
